Reference: ChEMBL document CHEMBL4118255, “Synthesis and antibacterial evaluation of novel 11-O-aralkylcarbamoyl-3-O-descladinosylclarithromycin derivatives” (2018)
In brackets after ≈: the same amount, converted by molar mass.

Assays:
Type in all cases: functional
[1] = test system: Bacillus subtilis; experiment: Antibacterial activity against erythromycin-susceptible Bacillus subtilis ATCC 9372 after 24 hrs by tube-dilution method; settings: ATCC 9372, 24 h
How it was run: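 MIC by standard NCCLS broth microdilution. Reference macrolides clarithromycin and azithromycin run alongside.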

[2] = test system: Streptococcus pneumoniae; experiment: Antibacterial activity against erythromycin-resistant Streptococcus pneumoniae AB11 harboring ermB and mefA genes after 24 hrs by tube-dilution method; settings: AB11, 24 h
How it was run: (§1)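 MIC determined by the NCCLS-recommended standard broth microdilution method against erythromycin-resistant S. pneumoniae strains (A22072 mef, B1 erm, AB11 erm plus mef) and methicillin-resistant S. aureus ATCC43300.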

[3] = test system: Streptococcus pyogenes; experiment: Antibacterial activity against erythromycin-susceptible Streptococcus pyogenes after 24 hrs […]
[4] = test system: Streptococcus pneumoniae; experiment: Antibacterial activity against erythromycin-resistant Streptococcus pneumoniae B1 harboring ermB gene after 24 hrs by tube-dilution method; settings: B1, 24 h; how it was run: as §1
[5] = test system: Staphylococcus aureus; experiment: Antibacterial activity against methicillin-resistant Staphylococcus aureus ATCC 43300 after 24 hrs by tube-dilution method; settings: ATCC 43300, 24 h; how it was run: as §1
[6] = test system: Pseudomonas aeruginosa; experiment: Antibacterial activity against penicillin-susceptible Pseudomonas aeruginosa ATCC 27853 incubated for 24 hrs by […]; settings: ATCC 27853, 24 h
[7] = test system: Streptococcus pneumoniae; experiment: Antibacterial activity against erythromycin-resistant Streptococcus pneumoniae A22072 harboring mefA gene after 24 hrs by […]; settings: A22072, 24 h
[8] = test system: Staphylococcus aureus; experiment: Antibacterial activity against erythromycin-susceptible Staphylococcus aureus ATCC 25923 after 24 hrs by […]; settings: ATCC 25923, 24 h
[9] = test system: Escherichia coli; experiment: Antibacterial activity against penicillin-susceptible Escherichia coli ATCC 25922 incubated for 24 hrs by […]; settings: ATCC 25922, 24 h
[10] = test system: Streptococcus pyogenes; experiment: Antibacterial activity against erythromycin-resistant Streptococcus pyogenes R1 after 24 hrs by tube-dilution method; settings: R1, 24 h
[11] = test system: Staphylococcus aureus; experiment: Potency index, ratio of azithromycin MIC to compound MIC for methicillin-resistant Staphylococcus aureus ATCC 43300
[12] = test system: Staphylococcus aureus; experiment: Potency index, ratio of clarithromycin MIC to compound MIC for methicillin-resistant Staphylococcus aureus ATCC 43300
[13] = test system: Streptococcus pneumoniae; experiment: Potency index, ratio of azithromycin MIC to compound MIC for erythromycin-resistant Streptococcus pneumoniae A22072 harboring mefA gene
[14] = test system: Streptococcus pneumoniae; experiment: Potency index, ratio of clarithromycin MIC to compound MIC for erythromycin-resistant Streptococcus pneumoniae A22072 harboring mefA gene

Row | Compound | MIC [1] | MIC [2] | MIC [3] | MIC [4] | MIC [5] | MIC [6] | MIC [7] | MIC [8] | MIC [9] | MIC [10] | Ratio [11] | Ratio [12] | Ratio [13] | Ratio [14]
1 | CC[C@H]1OC(=O)[C@H](C)C(=O)[C@H](C)[C@@H](O[C@@H]2O[C@H](C)C[C@H](N(C)C)[C@H]2O)[C@](C)(OC)C[C@@H](C)C(=O)[C@H](C)[C@@H](OC(=O)NCCNC(=O)C#Cc2ccc(Cl)cc2)[C@]1(C)O | 2 µg/mL (≈ 2.39 µM) | 64 µg/mL (≈ 76.5 µM) | 1 µg/mL (≈ 1.2 µM) | 128 µg/mL (≈ 153 µM) | 64 µg/mL (≈ 76.5 µM) | > 128 µg/mL | 2 µg/mL (≈ 2.39 µM) | 8 µg/mL (≈ 9.56 µM) | > 128 µg/mL | 128 µg/mL (≈ 153 µM) | – | – | – | –
2 | CC[C@H]1OC(=O)[C@H](C)[C@@H](OC(=O)Cc2cccnc2)[C@H](C)[C@@H](O[C@@H]2O[C@H](C)C[C@H](N(C)C)[C@H]2O)[C@](C)(OC)C[C@@H](C)C(=O)[C@H](C)[C@@H](OC(=O)NCCNC(=O)/C=C/c2ccco2)[C@]1(C)O | 8 µg/mL (≈ 8.74 µM) | 16 µg/mL (≈ 17.5 µM) | 0.125 µg/mL (≈ 0.137 µM) | 64 µg/mL (≈ 69.9 µM) | 32 µg/mL (≈ 35 µM) | > 128 µg/mL | 1 µg/mL (≈ 1.09 µM) | 16 µg/mL (≈ 17.5 µM) | 128 µg/mL (≈ 140 µM) | > 128 µg/mL | 4 | 4 | – | –
3 | CC[C@H]1OC(=O)[C@H](C)C(=O)[C@H](C)[C@@H](O[C@@H]2O[C@H](C)C[C@H](N(C)C)[C@H]2O)[C@](C)(OC)C[C@@H](C)C(=O)[C@H](C)[C@@H](OC(=O)NCCNC(=O)C#Cc2ccc(Br)cc2)[C@]1(C)O | 1 µg/mL (≈ 1.14 µM) | 32 µg/mL (≈ 36.3 µM) | 1 µg/mL (≈ 1.14 µM) | 128 µg/mL (≈ 145 µM) | 16 µg/mL (≈ 18.2 µM) | > 128 µg/mL | 2 µg/mL (≈ 2.27 µM) | 8 µg/mL (≈ 9.08 µM) | 128 µg/mL (≈ 145 µM) | 64 µg/mL (≈ 72.7 µM) | 8 | 8 | – | –
4 | CC[C@H]1OC(=O)[C@H](C)C(=O)[C@H](C)[C@@H](O[C@@H]2O[C@H](C)C[C@H](N(C)C)[C@H]2O)[C@](C)(OC)C[C@@H](C)C(=O)[C@H](C)[C@@H](OC(=O)NCCNC(=O)C#Cc2ccccc2)[C@]1(C)O | 4 µg/mL (≈ 4.99 µM) | 128 µg/mL (≈ 160 µM) | 2 µg/mL (≈ 2.49 µM) | 128 µg/mL (≈ 160 µM) | 128 µg/mL (≈ 160 µM) | > 128 µg/mL | 4 µg/mL (≈ 4.99 µM) | 32 µg/mL (≈ 39.9 µM) | > 128 µg/mL | > 128 µg/mL | – | – | – | –
5 | CC[C@H]1OC(=O)[C@H](C)[C@@H](OC(=O)Cc2cccnc2)[C@H](C)[C@@H](O[C@@H]2O[C@H](C)C[C@H](N(C)C)[C@H]2O)[C@](C)(OC)C[C@@H](C)C(=O)/C(C)=C/[C@]1(C)O | 1 µg/mL (≈ 1.45 µM) | 16 µg/mL (≈ 23.2 µM) | 0.25 µg/mL (≈ 0.362 µM) | 32 µg/mL (≈ 46.3 µM) | 128 µg/mL (≈ 185 µM) | 128 µg/mL (≈ 185 µM) | 1 µg/mL (≈ 1.45 µM) | 1 µg/mL (≈ 1.45 µM) | 128 µg/mL (≈ 185 µM) | 128 µg/mL (≈ 185 µM) | – | – | – | –
6 | CC[C@H]1OC(=O)[C@H](C)C(=O)[C@H](C)[C@@H](O[C@@H]2O[C@H](C)C[C@H](N(C)C)[C@H]2O)[C@](C)(OC)C[C@@H](C)C(=O)[C@H](C)[C@@H](OC(=O)NCCNC(=O)C#Cc2ccccc2Cl)[C@]1(C)O | 4 µg/mL (≈ 4.78 µM) | 128 µg/mL (≈ 153 µM) | 1 µg/mL (≈ 1.2 µM) | 128 µg/mL (≈ 153 µM) | 128 µg/mL (≈ 153 µM) | > 128 µg/mL | 2 µg/mL (≈ 2.39 µM) | 16 µg/mL (≈ 19.1 µM) | > 128 µg/mL | > 128 µg/mL | – | – | – | –
7 | CC[C@H]1OC(=O)[C@H](C)[C@@H](O[C@H]2C[C@@](C)(OC)[C@@H](O)[C@H](C)O2)[C@H](C)[C@@H](O[C@@H]2O[C@H](C)C[C@H](N(C)C)[C@H]2O)[C@](C)(O)C[C@@H](C)CN(C)[C@H](C)[C@@H](O)[C@]1(C)O [AZITHROMYCIN] | 0.25 µg/mL (≈ 0.334 µM) | > 128 µg/mL | 0.03 µg/mL (≈ 0.0401 µM) | > 128 µg/mL | > 128 µg/mL | 16 µg/mL (≈ 21.4 µM) | 4 µg/mL (≈ 5.34 µM) | 0.25 µg/mL (≈ 0.334 µM) | 16 µg/mL (≈ 21.4 µM) | > 128 µg/mL | – | – | – | –
8 | CC[C@H]1OC(=O)[C@H](C)C(=O)[C@H](C)[C@@H](O[C@@H]2O[C@H](C)C[C@H](N(C)C)[C@H]2O)[C@](C)(OC)C[C@@H](C)C(=O)[C@H](C)[C@@H](OC(=O)NCCNC(=O)C#Cc2ccc(C)cc2)[C@]1(C)O | 1 µg/mL (≈ 1.23 µM) | 64 µg/mL (≈ 78.4 µM) | 0.25 µg/mL (≈ 0.306 µM) | 128 µg/mL (≈ 157 µM) | 128 µg/mL (≈ 157 µM) | 128 µg/mL (≈ 157 µM) | 0.5 µg/mL (≈ 0.613 µM) | 8 µg/mL (≈ 9.8 µM) | > 128 µg/mL | > 128 µg/mL | – | – | 8 | 4
